ChEMBL document CHEMBL1165849, “New structures and bioactivity properties of jasplakinolide (jaspamide) analogues from marine sponges” (2010)
The source made the active and inactive calls. The calls are words filed in the database; no cut-off is given here.

Assays:
HeLa = experiment: Cytotoxicity against human HeLa cells at 80 nM after 34 hrs by microfilament disruption assay; assay type: functional, cell-based
HOP-62 = experiment: Growth inhibition of human HOP62 cells by sulforhodamine B assay; assay type: functional
Outline: (§1)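 Tested by NCI in the NCI-DTP 60 cell line panel screen; GI50 was derived, with TGI and LC50 from the same data.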

HCT-116 = experiment: Growth inhibition of human HCT116 cells by sulforhodamine B assay; assay type: functional
HCT-15 = experiment: Growth inhibition of human HCT15 cells by sulforhodamine B assay; assay type: functional; outline: as §1
SF-539 = experiment: Growth inhibition of human SF539 cells by sulforhodamine B assay; assay type: functional; outline: as §1
M14 = experiment: Growth inhibition of human M14 cells by sulforhodamine B assay; assay type: functional; outline: as §1
OVCAR-3 = experiment: Growth inhibition of human OVCAR-3 cells by sulforhodamine B assay; assay type: functional; outline: as §1
786-0 = experiment: Growth inhibition of human 786-0 cells by sulforhodamine B assay; assay type: functional; outline: as §1
MCF7 = experiment: Growth inhibition of human MCF7 cells by sulforhodamine B assay; assay type: functional
[1] = Growth inhibition of human […] cells by sulforhodamine B assay; assay type: functional; outline: as §1

C=C1C[C@H](C)C(=O)N[C@@H](C)C(=O)N(C)[C@H](Cc2c(Br)[nH]c3ccccc23)C(=O)N[C@@H](c2ccc(O)cc2)CC(=O)O[C@@H](C)C[C@@H](C)C1=O [JASPLAKINOLIDE B]
Activity (HeLa): inactive
GI50 (HOP-62): 140 nM
GI50 (HCT-116; Homo sapiens, HCT-116): < 1 nM
GI50 (HCT-15): 6600 nM
GI50 (SF-539): 64 nM
GI50 (M14): 53 nM
GI50 (OVCAR-3): 110 nM
GI50 (786-0): 510 nM
GI50 (MCF7; Homo sapiens, MCF7): 130 nM
GI50 [1]: 1.9 nM

C/C1=C\[C@H](C)C[C@H](C)OC(=O)C[C@H](c2ccc(O)cc2)NC(=O)[C@@H](C[C@]2(O)C(=O)Nc3ccccc32)N(C)C(=O)C(C)NC(=O)[C@@H](C)C1 (stereo partly specified) [JASPLAKINOLIDE S]
Activity (HeLa): inactive
GI50 (HCT-116; Homo sapiens, HCT-116): 810 nM
GI50 (MCF7; Homo sapiens, MCF7): 2300 nM

C=C1C[C@H](C)C(=O)N[C@@H](C)C(=O)N(C)[C@H](Cc2c(Br)[nH]c3ccccc23)C(=O)N[C@@H](c2ccc(O)cc2)CC(=O)O[C@@H](C)C[C@@H](C)[C@@H]1O
Activity (HeLa): inactive

C/C1=C\[C@H](C)C[C@H](C)OC(=O)C[C@H](c2ccc(O)cc2)NC(=O)[C@@H](Cc2c(Br)[nH]c3ccccc23)N(C)C(=O)[C@H](C)NC(=O)[C@@H](C)C1 [JASPAMIDE]
Activity (HeLa): Active
GI50 (HOP-62): 150 nM
GI50 (HCT-116; Homo sapiens, HCT-116): 100 nM
GI50 (HCT-15): 690 nM
GI50 (SF-539): 300 nM
GI50 (M14): 56 nM
GI50 (OVCAR-3): 40 nM
GI50 (786-0): 20 nM
GI50 [1]: 31 nM

C=C1C[C@H](C)C(=O)N[C@@H](C)C(=O)N(C)[C@H](Cc2c(Br)[nH]c3ccccc23)C(=O)N[C@@H](c2ccc(O)cc2)CC(=O)O[C@@H](C)C[C@@H](C)[C@H]1O
Activity (HeLa): inactive

C=C1C[C@H](C)C(=O)N[C@@H](C)C(=O)N(C)[C@H](CC2(OC)OC(=O)Nc3ccccc32)C(=O)N[C@@H](c2ccc(O)cc2)CC(=O)O[C@@H](C)C[C@@H](C)C1=O (stereo partly specified)
Activity (HeLa): inactive

C/C1=C\[C@H](C)C[C@H](C)OC(=O)C[C@H](c2ccc(O)cc2)NC(=O)[C@@H](Cc2ncnc3ccccc23)N(C)C(=O)C(C)NC(=O)[C@@H](C)C1 (stereo partly specified)
Activity (HeLa): inactive

COC1(C[C@@H]2C(=O)N[C@@H](c3ccc(O)cc3)CC(=O)O[C@@H](C)C[C@@H](C)/C=C(\C)C[C@H](C)C(=O)N[C@@H](C)C(=O)N2C)OC(=O)Nc2ccccc21 (stereo in doubt; 5)
Activity (HeLa): inactive

C/C1=C\[C@H](C)C[C@H](C)OC(=O)C[C@H](c2ccc(O)cc2)NC(=O)[C@@H](C[C@@]2(O)C(=O)Nc3ccccc32)N(C)C(=O)C(C)NC(=O)[C@@H](C)C1 (stereo partly specified)
Activity (HeLa): inactive
GI50 (HCT-116; Homo sapiens, HCT-116): > 10000 nM
GI50 (MCF7; Homo sapiens, MCF7): > 10000 nM

C/C1=C\[C@H](C)C[C@H](C)OC(=O)C[C@H](c2ccc(O)cc2)NC(=O)[C@@H](Cc2c(Br)[nH]c3ccccc23)N(C)C(=O)[C@H](CO)NC(=O)[C@@H](C)C1 [JASPAMIDE E]
Activity (HeLa): inactive
GI50 (HOP-62): 140 nM
GI50 (HCT-116; Homo sapiens, HCT-116): 140 nM
GI50 (HCT-15): 970 nM
GI50 (SF-539): 170 nM
GI50 (M14): 78 nM
GI50 (OVCAR-3): 530 nM
GI50 (786-0): 180 nM
GI50 (MCF7; Homo sapiens, MCF7): 180 nM
GI50 [1]: 22 nM

C/C1=C\[C@H](C)C[C@H](C)OC(=O)C[C@H](c2ccc(O)cc2)NC(=O)[C@@H](Cc2c(Br)[nH]c3ccccc23)N(C)C(=O)[C@H](C)NC(=O)CC1
Activity (HeLa): Active

COC1(C[C@@H]2C(=O)N[C@@H](c3ccc(O)cc3)CC(=O)O[C@@H](C)C[C@@H](C)/C=C(\C)C[C@H](C)C(=O)N[C@@H](C)C(=O)N2C)OC(=O)Nc2ccccc21 (stereo in doubt; 6) [JASPLAKINOLIDEP]
GI50 (HCT-116): 380 nM
GI50 (MCF7): 2400 nM

COC1(C[C@@H]2C(=O)N[C@@H](c3ccc(O)cc3)CC(=O)O[C@@H](C)C[C@@H](C)/C=C(\C)C[C@H](C)C(=O)N[C@@H](C)C(=O)N2C)OC(=O)Nc2ccccc21 (stereo in doubt; 5) [JASPLAKINOLIDEP]
GI50 (HCT-116; Homo sapiens, HCT-116): 350 nM
GI50 (MCF7): 4900 nM

COC1(C[C@@H]2C(=O)N[C@@H](c3ccc(O)cc3)CC(=O)O[C@@H](C)C[C@@H](C)/C=C(\C)C[C@H](C)C(=O)N[C@@H](C)C(=O)N2C)OC(=O)Nc2ccccc21 (stereo in doubt; 6)
Activity (HeLa): inactive
